{"source": "ChEMBL document CHEMBL3425408", "about": "“Design, synthesis, in vitro, and in vivo anticancer and antiangiogenic activity of novel 3-arylaminobenzofuran derivatives targeting the colchicine site on tubulin” (J Med Chem, 2015)", "key": {"[1]": {"system": "HeLa", "assay": "Antiproliferative activity against human HeLa cells after 72 hrs by (3-(4,5-dimethylthiazol-2-yl)-2,5-diphenyltetrazolium bromide test", "format": "functional, cell-based"}, "[2]": {"system": "PBL", "assay": "Cytotoxicity against human resting PBL cells after 72 hrs by MTT assay", "format": "cell-based", "how_it_was_run": "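Resting PBLs from healthy donors separated on a Lymphoprep gradient and incubated overnight in RPMI-1640 with 10% FBS. Nonadherent cells resuspended at 5 × 10^5 cells/mL without PHA and exposed to compound for 72 h. Viability read by MTT. […] Three experiments.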"}, "[3]": {"system": "A549", "assay": "Antiproliferative activity against human A549 cells after 72 hrs by (3-(4,5-dimethylthiazol-2-yl)-2,5-diphenyltetrazolium bromide test", "format": "functional, cell-based", "conditions": "A549, 72 h"}, "[4]": {"system": "HT-29", "assay": "Antiproliferative activity against human HT-29 cells after 72 hrs by (3-(4,5-dimethylthiazol-2-yl)-2,5-diphenyltetrazolium bromide test", "format": "functional, cell-based", "conditions": "HT-29, 72 h"}, "[5]": {"system": "Jurkat", "assay": "Antiproliferative activity against human Jurkat cells after 72 hrs by (3-(4,5-dimethylthiazol-2-yl)-2,5-diphenyltetrazolium bromide test", "format": "functional, cell-based", "how_it_was_run": "(§1)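 Jurkat, RS4;11 and HL-60 cells grown in RPMI-1640; MCF-7, A549, HeLa and HT-29 cells grown in DMEM; both media with 10% FBS and penicillin/streptomycin. 8 × 10^3 cells per well were preincubated 18 h at 37 °C, 5% CO2, then exposed 72 h to a concentration range (DMSO ≤0.25%). Read-out was MTT; IC50 was taken against cells given the maximum DMSO. Mean ± SE of at least three experiments.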"}, "[6]": {"system": "MCF7", "assay": "Antiproliferative activity against human MCF7 cells after 72 hrs by (3-(4,5-dimethylthiazol-2-yl)-2,5-diphenyltetrazolium bromide test", "format": "functional, cell-based", "conditions": "MCF7, 72 h"}, "[7]": {"assay": "Antiproliferative activity against human HL60 cells after 72 hrs by (3-(4,5-dimethylthiazol-2-yl)-2,5-diphenyltetrazolium bromide test", "format": "functional, cell-based", "conditions": "HL-60, 72 h", "how_it_was_run": "as §1"}, "[8]": {"system": "PBL", "assay": "Cytotoxicity against human PHA-stimulated PBL cells after 72 hrs by MTT assay", "format": "cell-based", "how_it_was_run": "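PBLs came from healthy donors by Lymphoprep gradient, were washed and left overnight in RPMI-1640 with 10% FBS. Nonadherent cells at 5 × 10^5 cells/mL were stimulated with 2.5 μg/mL PHA and given a range of concentrations for 72 h. […] Mean ± SEM of three experiments.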"}, "[9]": {"target": "Tubulin (Bos taurus, UniProt Q6B856+Q862L2+Q862F3)", "assay": "Inhibition of bovine brain tubulin assembly after 20 mins incubation by spectrophotometric analysis", "how_it_was_run": "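Bovine brain tubulin (10 μM) was preincubated with varying compound concentrations in glutamate buffer at 30 °C, then chilled to 0 °C. GTP was added to 0.4 mM final and the mixture warmed to 30 °C in cuvettes.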"}, "[10]": {"target": "Tubulin (Bos taurus) (UniProt Q6B856+Q862L2+Q862F3)", "assay": "Displacement of [3H]colchicine from bovine brain tubulin at 5 uM after 20 mins by scintillation counting analysis", "how_it_was_run": "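Reaction mixtures held 1 μM tubulin, 5 μM [3H]colchicine and 5 μM test compound. Inhibition of radiolabelled colchicine binding was reported as percent inhibition.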"}, "[11]": {"system": "Jurkat", "assay": "Induction of cell cycle arrest in human Jurkat cells assessed as cell arrest at G2/M phase after 24 hrs by propidium iodide based flow cytometric analysis", "format": "functional", "how_it_was_run": "(§2)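 HeLa or Jurkat cells (5 × 10^5) treated 24 h. Cells fixed in ice-cold 70% ethanol, lysed with RNase A and 0.1% Triton X-100, and stained with propidium iodide. DNA content analyzed by flow cytometry to give cell-cycle phase distribution.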"}, "[12]": {"system": "HeLa", "assay": "Induction of cell cycle arrest in human HeLa cells assessed as cell arrest at G2/M phase after 24 hrs by propidium iodide based flow cytometric analysis", "format": "functional", "how_it_was_run": "as §2"}, "[13]": {"system": "Jurkat", "assay": "Induction of cells cycle arrest in human Jurkat cells assessed as cell arrest at G2/M phase at > 60 nM after 24 hrs by propidium iodide based flow cytometric analysis", "format": "functional", "how_it_was_run": "as §2"}, "[14]": {"system": "HeLa", "assay": "Induction of cell cycle arrest in human HeLa cells assessed as increase in cyclin B expression at 100 nM after 24 hrs by Western blot analysis", "format": "functional, cell-based", "how_it_was_run": "(§3)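 HeLa cells treated 24 or 48 h. Lysates cleared at 15000g, and 10 μg protein run on 7.5–15% SDS-PAGE and blotted to PVDF. Membranes blocked in 5% BSA and probed for cyclin B, p-cdc2 Tyr15 and cdc25c, then detected with peroxidase secondary and ECL. Blots stripped and reprobed for β-actin as loading control.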"}, "[15]": {"system": "HeLa", "assay": "Induction of cell cycle arrest in human HeLa cells assessed as increase in cyclin B expression at 250 nM after 24 hrs by Western blot analysis", "format": "functional, cell-based", "how_it_was_run": "as §3"}, "[16]": {"system": "HeLa", "assay": "Induction of cell cycle arrest in human HeLa cells assessed as decrease in p-cdc2 Tyr15 expression at 100 to 250 nM after 48 hrs by Western blot analysis", "format": "functional, cell-based", "how_it_was_run": "as §3"}, "[17]": {"system": "HeLa", "assay": "Induction of apoptosis in human HeLa cells assessed as accumulation of annexin-V positive cells after 24 to 48 hrs by annexin-V-FITC/PI based flow cytometry", "format": "functional, cell-based", "how_it_was_run": "(§4)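 HeLa cells treated 24 or 48 h, then double-stained with annexin V-FITC and PI. Surface phosphatidylserine exposure measured by flow cytometry.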"}, "[18]": {"system": "HeLa", "assay": "Induction of apoptosis in human HeLa cells assessed as accumulation of annexin-V positive cells after at 100 to […] by annexin-V-FITC/PI based flow cytometry", "format": "functional, cell-based", "conditions": "TDE = time-dependent effect", "how_it_was_run": "as §4"}, "[19]": {"system": "HeLa", "assay": "Induction of apoptosis in human HeLa cells assessed as increase in proportion of cells with depolarized mitochondria at 100 to […] by JC1 staining based flow cytometry", "format": "functional, cell-based", "how_it_was_run": "(§5)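 HeLa cells treated 24 or 48 h, then stained with JC-1. Cells with depolarized mitochondria quantified by flow cytometry. Three independent experiments.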"}, "[20]": {"system": "HeLa", "assay": "Induction of apoptosis in human HeLa cells assessed as increase in proportion of cells with depolarized mitochondria after 24 to 48 hrs by JC1 staining based flow cytometry", "format": "functional, cell-based", "conditions": "TDE = time-dependent effect", "how_it_was_run": "as §5"}, "[21]": {"system": "HeLa", "assay": "Induction of apoptosis in human HeLa cells assessed as caspase 3 activation at 100 to […] by Western blot analysis", "format": "functional, cell-based", "conditions": "TDE = time-dependent effect", "how_it_was_run": "(§6)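 HeLa lysates prepared after the indicated times. 10 μg protein separated by SDS-PAGE on PVDF blots. Primary antibodies (2 h, room temperature) against PARP, caspase-3, cleaved caspase-9, Bcl-2 and Mcl-1, then peroxidase secondary with ECL detection. β-Actin reprobe used as loading control.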"}, "[22]": {"system": "HeLa", "assay": "Induction of apoptosis in human HeLa cells assessed as caspase 3 activation after 24 to 48 hrs by Western blot analysis", "format": "functional, cell-based", "how_it_was_run": "as §6"}, "[23]": {"system": "HeLa", "assay": "Induction of apoptosis in human HeLa cells assessed as caspase 9 activation after 24 to 48 hrs by Western blot analysis", "format": "functional, cell-based", "how_it_was_run": "as §6"}, "[24]": {"system": "HeLa", "assay": "Induction of apoptosis in human HeLa cells assessed as PARP cleavage at 100 to 250 nM after 24 to 48 hrs by Western blot analysis"}, "[25]": {"system": "HeLa", "assay": "Induction of apoptosis in human HeLa cells assessed as increase in Mcl-1 expression at 100 to 250 nM after 24 hrs by Western blotting analysis"}, "[26]": {"system": "HeLa", "assay": "Induction of apoptosis in human HeLa cells assessed as reduction in Mcl-1 expression at 100 to 250 nM after 48 hrs by Western blotting analysis"}}, "note": "Calls of active or inactive are those of the source. The rule behind the calls is not given here."}
{"smiles": "CCOC(=O)c1oc2cc(OC)ccc2c1Nc1cc(OC)c(OC)c(OC)c1", "values": [{"measurement": "IC50", "setting": "[1]", "result": 13, "unit": "nM"}, {"measurement": "IC50", "setting": "[2]", "result": "> 10000", "unit": "nM"}, {"measurement": "IC50", "setting": "[3]", "result": 36, "unit": "nM"}, {"measurement": "IC50", "setting": "[4]", "result": 17, "unit": "nM"}, {"measurement": "IC50", "setting": "[5]", "result": 22, "unit": "nM"}, {"measurement": "IC50", "setting": "[6]", "result": 25, "unit": "nM"}, {"measurement": "IC50", "setting": "[7]", "result": 24, "unit": "nM"}, {"measurement": "IC50", "setting": "[8]", "result": 6300, "unit": "nM"}, {"measurement": "IC50", "setting": "[9]", "result": 1500, "unit": "nM"}, {"measurement": "inhibition", "setting": "[10]", "result": 74, "unit": "%"}, {"measurement": "Activity", "setting": "[11]", "result": "Dose-dependent effect"}, {"measurement": "Activity", "setting": "[12]", "result": "Dose-dependent effect"}, {"measurement": "Activity", "setting": "[13]", "result": ">70", "unit": "%"}, {"measurement": "Activity", "setting": "[14]", "result": "Active"}, {"measurement": "Activity", "setting": "[15]", "result": "Active"}, {"measurement": "inhibition", "setting": "[16]", "result": "Active"}, {"measurement": "Activity", "setting": "[17]", "result": "Dose-dependent effect"}, {"measurement": "Activity", "setting": "[18]", "result": "tde"}, {"measurement": "Activity", "setting": "[19]", "result": "Dose-dependent effect"}, {"measurement": "Activity", "setting": "[20]", "result": "tde"}, {"measurement": "Activity", "setting": "[21]", "result": "tde"}, {"measurement": "Activity", "setting": "[22]", "result": "Dose-dependent effect"}, {"measurement": "Activity", "setting": "[23]", "result": "Dose-dependent effect"}, {"measurement": "Activity", "setting": "[24]", "result": "Active"}, {"measurement": "Activity", "setting": "[25]", "result": "inactive"}, {"measurement": "Activity", "setting": "[26]", "result": "Active"}]}
{"smiles": "COC(=O)c1oc2cc(OC)ccc2c1Nc1cc(OC)c(OC)c(OC)c1", "values": [{"measurement": "IC50", "setting": "[1]", "result": 2, "unit": "nM"}, {"measurement": "IC50", "setting": "[2]", "result": "> 10000", "unit": "nM"}, {"measurement": "IC50", "setting": "[3]", "result": 9, "unit": "nM"}, {"measurement": "IC50", "setting": "[4]", "result": 3, "unit": "nM"}, {"measurement": "IC50", "setting": "[5]", "result": 8, "unit": "nM"}, {"measurement": "IC50", "setting": "[6]", "result": 27, "unit": "nM"}, {"measurement": "IC50", "setting": "[7]", "result": 5, "unit": "nM"}, {"measurement": "IC50", "setting": "[8]", "result": "> 10000", "unit": "nM"}, {"measurement": "IC50", "setting": "[9]", "result": 1100, "unit": "nM"}, {"measurement": "inhibition", "setting": "[10]", "result": 83, "unit": "%"}, {"measurement": "Activity", "setting": "[11]", "result": "Dose-dependent effect"}, {"measurement": "Activity", "setting": "[12]", "result": "Dose-dependent effect"}, {"measurement": "Activity", "setting": "[13]", "result": ">70", "unit": "%"}, {"measurement": "Activity", "setting": "[14]", "result": "Active"}, {"measurement": "Activity", "setting": "[15]", "result": "Active"}, {"measurement": "inhibition", "setting": "[16]", "result": "Active"}, {"measurement": "Activity", "setting": "[17]", "result": "Dose-dependent effect"}, {"measurement": "Activity", "setting": "[18]", "result": "tde"}, {"measurement": "Activity", "setting": "[19]", "result": "Dose-dependent effect"}, {"measurement": "Activity", "setting": "[20]", "result": "tde"}, {"measurement": "Activity", "setting": "[21]", "result": "tde"}, {"measurement": "Activity", "setting": "[22]", "result": "Dose-dependent effect"}, {"measurement": "Activity", "setting": "[23]", "result": "Dose-dependent effect"}, {"measurement": "Activity", "setting": "[24]", "result": "Active"}, {"measurement": "Activity", "setting": "[25]", "result": "Active"}, {"measurement": "Activity", "setting": "[26]", "result": "Active"}]}
